Results reported in ChEMBL document CHEMBL4513216, “Probing the Open Global Health Chemical Diversity Library for Multistage-Active Starting Points for Next-Generation Antimalarials” (ACS Infect Dis, 2020).

Test: Toxicity liver stage against HepG2, at 10uM
Assay type: cell-based
Design: test concentration 10 uM, cell line HepG2-A16-CD81EGFP
Details: human, HepG2-A16-CD81EGFP cells; read-out: INHIBITION
Method in brief: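 Uninfected HepG2-A16-CD81EGFP cells, 3 × 10^3 per well, 1536-well, plated on prespotted compound at 10 μM final, parasite-free screening media added to match infected plates; puromycin 10 μM positive, DMSO 0.5% negative; run in parallel with 48 h PbLuc assay at 37 °C, 5% CO2; viability by CellTiter-Glo luminescence, normalized to controls.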

Row | Structure (SMILES) | cytotoxicity at 10 µM
1 | COc1cc(NC(=O)c2nc3ccccc3n(C)c2=O)cc(OC)c1 | 7.67%
2 | COc1ccc2c(c1)CN(CC1CC1)C(=O)CCN2CC(C)(C)O | -13.9%
3 | O=c1c(NCCc2ccc(O)cc2)c(NCc2ccccn2)c1=O | -2.72%
4 | O=C(c1ccoc1)N1CCC2(CC1)COC(COCc1ccccn1)C2 (centres undefined) | -138%
5 | CNC(=O)C1Cn2ccnc2C2(CCN(Cc3csc(C)n3)CC2)O1 (centres undefined) | -151%
6 | CC(C)NC(=O)N1CCN(C(=O)N(C)C)CC2(CC(=O)N(C)C2)C1 (centres undefined) | -17.8%
7 | COc1ccc2c(c1)C1(CCN(Cc3ccoc3)CC1)N(C)CC2 | -8.04%
8 | Cc1n[nH]c(C)c1S(=O)(=O)N(C)Cc1nn(C)c(Cl)c1Cl | 0.303%
9 | O=C(c1ccnc(C2CCNCC2)c1)N1CCCC(CO)C1 (centres undefined) | 3.9%
10 | Cc1nccn1[C@@H]1CC[C@@H](NC(=O)Cn2c(C)nc3ccccc32)[C@H]1O | 2.41%
11 | Cc1nc(CC(=O)N2CCC(c3ccn4nccc4n3)CC2)cs1 | -0.956%
12 | COc1cc(CN2CCCC[C@]3(C)NC(=O)CC[C@H]23)ccc1F | -2.32%
13 | Cn1cnc(S(=O)(=O)N2CCCC2c2ccnc3nccn23)c1 (centres undefined) | 6.28%
14 | O=C(CC1CCCC1)N1CCC(c2noc(-c3ccccn3)n2)CC1 | 5.05%
15 | Cc1nc(CN2CCCC(c3nccs3)C2)cs1 (centres undefined) | 2.3%
16 | CC(C(=O)NC1CC1)n1nc(-c2cccs2)cc(N)c1=O (centres undefined) | 10.9%
17 | O=C1NC2(CCN(C(=O)CN3CCOCC3)CC2)Nc2ccc(Cl)cc21 | 0.961%
18 | CC(=O)N1CCC(C)(c2nc(C)no2)CC1 | -1.55%
19 | CC(C)N1CCC(c2nccnc2Nc2cnccn2)CC1 | 1.44%
20 | CCc1nnc(Nc2cc(C)nc(C3CCN(c4ccncn4)C3)n2)s1 (centres undefined) | 4.38%
21 | COCC1CCN(c2cc(C3CN(C)CCO3)nc(C)n2)CC1 (centres undefined) | 4.71%
22 | Cc1ccc(S(=O)(=O)Nc2ccc(C)c(C(=O)O)c2)s1 | -1.51%
23 | O=C(c1cc[nH]n1)N1CCc2cc(Br)sc2C1 | 7.01%

Row | Structure (SMILES) | cytotoxicity at 10 µM
24 | CCOc1cc(CNC(=O)NC2CC=CC2)ccc1OC(F)F | -42.4%
25 | CCN(CC)CCn1cc(NC(=O)Nc2ccccc2OC)cn1 | 12.7%
26 | CCCc1cc(C(=O)N2CCCN(c3cccnn3)CC2)[nH]n1 | -1.16%
27 | CC(C)C(=O)Nc1cccc(CNC(=O)CSCc2ccccn2)c1 | 9.65%
28 | CC(CNS(C)(=O)=O)Oc1cccc(Cl)c1 (centres undefined) | 4.6%
29 | CCOc1ccccc1CN(C)C(C)c1nc(-c2cccnc2)no1 (centres undefined) | 7.84%
30 | CC(=O)N1CCN(C(=O)NC(C)Cn2ccnc2)CC1 (centres undefined) | -1.05%
31 | O=C(NC1CCCN(Cc2c(F)cccc2F)C1)c1cnccn1 (centres undefined) | -1.62%
32 | CC(C)N1CCC(NC(=O)NCc2cccnc2)C1 (centres undefined) | 7.67%
33 | CN(CCCOc1ccccc1)S(=O)(=O)c1cnn(C)c1 | -6.7%
34 | NC(=O)NC(=O)C(c1ccccc1)N1CCN(Cc2ccccc2)CC1 (centres undefined) | -5.68%
35 | COCCNC(=O)CCNc1cc(C)nc(-c2ccncc2)n1 | -1.26%
36 | Cc1cc(CN2CCN(C(=O)C3(C#N)CCCCC3)CC2)on1 | 4.81%
37 | Cc1ccc(C(=O)N(CC2CCCO2)c2ccncc2)o1 (centres undefined) | -3.08%
38 | CNC(=O)C1Cc2ccccc2CN1CCC#N (centres undefined) | 6.35%
39 | COC(C)c1nc(CN2CCCNCC2)cs1 (centres undefined) | -3.78%
40 | CSCC(C)(O)CNC(=O)c1ccc(F)cc1Cl (centres undefined) | -2.79%
41 | N#Cc1ccc(CNc2cccc(C(=O)N3CCOCC3)c2)cc1 | -4.34%
42 | CC(C)Cc1nc(CN2CCC(NC(=O)c3cccs3)CC2)no1 | -2.56%
43 | Cc1cc(CN2CCc3cncnc3C2)no1 | 5.84%
44 | CN(CCc1ccccn1)C1CCCN(Cc2noc(C3CC3)n2)C1 (centres undefined) | 11.6%
45 | CCCOc1cc(C)ccc1NC(=O)N(C)C | -4.59%
46 | O=C(Nc1cn[nH]c1)N(CCO)C1CCc2ccccc21 (centres undefined) | -8.74%

Row | Structure (SMILES) | cytotoxicity at 10 µM
47 | CC(=O)N(Cc1ccsc1)c1ccccc1 | -1.74%
48 | COCCS(=O)(=O)NC(C)c1ccccc1Cl (centres undefined) | 5.53%
49 | COc1c(CNCc2cccnc2OC2CCCC2)c(C)nn1C | -2.01%
50 | O=C(c1ccncc1)N1CCN(c2ccc(F)cc2Cl)CC1 | -140%
51 | COc1ccc(CSCC(O)CO)c(Cl)c1 (centres undefined) | -142%
52 | Cc1ncsc1C(=O)N1CCN(Cc2ccccc2)CC1C (centres undefined) | -161%
53 | CN(CC(F)(F)F)C(=O)CN1CCC(c2cc3ccccc3[nH]2)CC1 | 4.93%
54 | CSCc1cc(F)ccc1CNCc1ccncc1 | -7.53%
55 | CC(=O)N(C)c1nc(Cn2nnnc2C(C)(C)C)cs1 | 6.56%
56 | CCOCCN1CCN(CC(O)c2ccc(C(F)(F)F)cc2)CC1 (centres undefined) | -16.6%
57 | CN(CCC(N)=O)Cc1cc(Br)cs1 | -0.711%
58 | Fc1ccc(C(NCc2nnc(C3CC3)o2)C2CCC2)cc1 (centres undefined) | -48.1%
59 | Cc1ccc(N2CCCC(NC(=O)Nc3cnn(C)c3)C2=O)cc1 (centres undefined) | -44%
60 | CS(=O)(=O)c1nnc(NC(=O)CCc2ccc(Cl)s2)[nH]1 | 6.13%
61 | O=C(NCCCN1CCN(c2ncccn2)CC1)NCC1CCOC1 (centres undefined) | -56.6%
62 | N#Cc1cc(F)c(NCCc2ccc(F)cc2)c(F)c1 | -60.3%
63 | CC(C)N(C)CC(=O)NC1CCc2nccn2C1 (centres undefined) | 17.8%
64 | COCC1CN(S(=O)(=O)c2ccccc2)Cc2ncnn2C1 (centres undefined) | -117%
65 | CN(C)CC(=O)N1Cc2nnn(C)c2C(COCC2CC2)C1 (centres undefined) | -99.4%
66 | Cc1cc(CN2CC[C@H]3C[C@H](C(=O)N(C)C)O[C@@H]3C2)no1 | -5.53%
67 | CCOCCn1c(=O)[nH]c2cc(C(=O)N(C)Cc3cnn(C)c3)ccc21 | 2.81%
68 | COc1ccc(CCC2CCCN(CC(=O)O)C2)cc1 (centres undefined) | 3.38%
69 | COC(=O)c1cc(C)nc(N2CCN(Cc3ccn(C(C)C)c3)CC2)n1 | 9.77%

Row | Structure (SMILES) | cytotoxicity at 10 µM
70 | CC(C)c1nnc2sc(CC3CN(C(C)C)CCO3)nn12 (centres undefined) | -13.8%
71 | CCc1n[nH]c(SCC(=O)N2CCc3[nH]nc(C4CCC4)c3C2)n1 | -12.1%
72 | Cc1cc(Cn2cc(C(C)Cc3ccc4c(c3)OCO4)nn2)n[nH]1 (centres undefined) | 5.92%
73 | CCn1ccnc1C1CCN(Cc2cccc(C)n2)CC1 | -7.93%
74 | CC(C)Oc1cc(N2CCC3(CC2)[C@H](O)C[C@@H]3O)nc(N)n1 | -0.335%
75 | CCNc1ncc(CN2C[C@H](C3CC3)[C@@H](N)C2)cn1 | -40%
76 | Cc1cc(C(F)(F)F)cc(N2CCN(Cc3ccccc3)CC(O)C2)n1 (centres undefined) | 0.165%
77 | COCc1ncc(CN2C[C@@H](C(=O)O)[C@H](C(C)C)C2)cn1 | -2.97%
78 | Cc1cc(C)c2[nH]c(C(=O)NCCN3CCOC3=O)c(C)c2c1 | -0.2%
79 | Cc1ccc(C)c(CN2CCCn3nc(CNS(C)(=O)=O)cc3C2)c1 | -4.64%
80 | CN(C)CCN1CC(C(=O)NCc2cn3cccnc3n2)CC1=O (centres undefined) | -4.29%
81 | CCOc1ccc2[nH]c(=O)c(CN3CCCCC3C)cc2c1 (centres undefined) | -0.895%
82 | Cc1cc(C)n(-c2ccc(C(=O)NCC(CO)Cc3cccs3)cc2)n1 (centres undefined) | 6.64%
83 | CCn1cc(CN2CCC(CNC(C)=O)CC2)cc1C#N | -6.21%
84 | O=C(CSCC1CC1)N1CCCN(Cc2ccc(F)cc2)CC1 | 3.54%
85 | CCCc1cc(NCc2cc(C)on2)n2nccc2n1 | -6.85%
86 | O=C(CC1COCCN1)NCCc1noc(-c2ccccc2)n1 (centres undefined) | 3.05%
87 | COc1ccccc1OC1CCN(C(=O)CCCN2CCOCC2)CC1 | -177%
88 | CSc1ccc(-c2nc(CN3C[C@@H](C)NC[C@@H]3C)c(C)o2)cc1 | -3.06%
89 | CCNC(=O)[C@@H]1C[C@H](N)CN1C(=O)c1c[nH]c2ccccc12 | -8.34%
90 | CC1(C)CN(CCC(=O)NCc2cccc(Cl)c2)CC[C@]1(C)O | -3.45%
91 | COc1cccc(CN2CC3(CCNCC3)CCC2=O)c1OC | 6.39%
92 | CSCCC(O)C(=O)N(C)Cc1cnn(-c2ccc(F)cc2)c1 (centres undefined) | -5.36%

Row | Structure (SMILES) | cytotoxicity at 10 µM
93 | Cc1ccc(C)c(OC(C)C(=O)NCc2cccnc2)c1 (centres undefined) | 2.13%
94 | Cc1nc(N2CCN(S(C)(=O)=O)CC2)cc(-n2cnc(C)c2C)n1 | -5.83%
95 | CCc1nn(C)c(Cl)c1CN1CCN(c2nc(C(N)=O)cs2)CC1 | 8.81%
96 | Cc1ccc(C)c(OC(C)C(=O)NCCNc2cccnc2)c1 (centres undefined) | 1.32%
97 | Cc1cc(C(=O)N2CCC(c3nccn3Cc3ccncc3)CC2)no1 | -15.7%
98 | O=C(Cn1cccnc1=O)NC(Cc1cccs1)c1ccccn1 (centres undefined) | -2.03%
99 | Cc1ccc(NC2CCN(C(=O)CCc3ccncc3)CC2)nn1 | -9.43%
100 | CCC(=O)NCC(=O)NCC1CCN(c2cc(Cl)ccc2C)C1 (centres undefined) | -13.2%
101 | CCOCC(O)CN1CCN(C(=O)c2ccc(C)nc2)CC1 (centres undefined) | 0.661%
102 | CCc1nc(CN(C)C2CCN(CC(=O)N(C)C)C2)no1 (centres undefined) | -16.7%
103 | CC(O)CN1CCC(CNCc2cccc(Cl)c2)CC1 (centres undefined) | -23.8%
104 | Cc1ccoc1C(=O)N1CCCC(CNS(C)(=O)=O)C1 (centres undefined) | -23.4%
105 | Cc1nnc(NC(=O)NCc2cc(F)cc(F)c2)s1 | -6.07%
106 | Cc1cnc2c(S(=O)(=O)NCC3CCN(C4CC4)C3)cccc2c1 (centres undefined) | -6.36%
107 | CS(=O)(=O)NC1CCN(C(=O)NCCc2ccccc2F)CC1 | -3.83%
108 | CCn1ccnc1CN1CCCN(C(=O)c2cc(Cl)c[nH]2)CC1 | -9.6%
109 | CCc1nc(CNCC2CCCN2c2cc(NC)ncn2)cs1 (centres undefined) | -9.11%
110 | CCNC(=O)Nc1ccc2c(ccn2CC(=O)N(CC)CC)c1 | -0.421%
111 | c1csc(-c2nc(CN3CCOC(Cn4cncn4)C3)co2)c1 (centres undefined) | -11.8%
112 | Cc1ccccc1-n1nc(C)c(CN(C)C(C)Cc2ccccn2)c1C (centres undefined) | 0.58%
113 | COCC1CN(Cc2ccoc2)Cc2nn(C)cc21 (centres undefined) | -81.7%
114 | c1cncc(COC[C@@H]2CCC[C@@]23CNCCO3)c1 | -106%
